From ChEMBL document CHEMBL1129303, “Potent human immunodeficiency virus type 1 protease inhibitors that utilize noncoded D-amino acids as P2/P3 ligands” (J Med Chem, 1996)
“And” between values parts separate entries of the source, which are not always exact repeats. Identical values can stand only once.

Assays:
[1] = Maximum plasma concentration in rat upon oral administration of 40 mg/kg; type: ADME, organism-based; parameters: dose 40 mg/kg, route oral
Procedure, shortened: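 Fasted (16-18 h) Harlan Sprague-Dawley rats, jugular cannula implanted ≥48 h earlier, gavaged 40 mg/kg in acacia/Tween emulsion, n=2. Plasma from 0-4 h blood draws diluted 1:49 and assayed by HIV protease cleavage of FITC-labelled peptide (5 h, 37 °C, MES pH 5.5) with HPLC quantitation. Inhibitory activity read against a standard curve of parent compound; Cmax is the peak.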

CCRF-CEM [2] = test: Antiviral activity against CEM cells; type: functional, cell-based; details: Homo sapiens
CCRF-CEM [3] = test: In vitro inhibitory activity against replication of HIV type-1 virus in CEM cells; type: functional, cell-based; details: Homo sapiens
MT2 = test: Antiviral activity against MT-2 cells; type: functional, cell-based; details: Homo sapiens
[4] = biological target: Human immunodeficiency virus type 1 protease (Human immunodeficiency virus 1, UniProt Q72874); test: Inhibitory activity against HIV-1 protease

| Cmax [1] [ng/mL] | IC50 (CCRF-CEM [2]) [nM] | IC50 (CCRF-CEM [3]) [nM] | IC50 (MT2) [nM] | IC50 [4] | Compound |
| --- | --- | --- | --- | --- | --- |
| 330 | < 0.5 | 6.7 | 4.3 | 3.5 nM | CC(C)(C)NC(=O)c1ccccc1C[C@@H](O)[C@H](Cc1ccccc1)NC(=O)[C@H](C[S+]([O-])c1ccc2ccccc2c1)NS(C)(=O)=O (stereo partly drawn) |
|  | 800 |  | 730 | 19.4 nM | CC(C)(C)NC(=O)c1ccccc1C[C@@H](O)[C@H](Cc1ccccc1)NC(=O)[C@H](CS(=O)(=O)Cc1ccccc1)NS(C)(=O)=O |
|  |  |  |  | 22 nM | CC(C)(C)NC(=O)c1ccccc1C[C@@H](O)[C@H](Cc1ccccc1)NC(=O)[C@H](CS(=O)(=O)c1ccccn1)NS(C)(=O)=O |
| < 200 | 330 | 474 | 770 | 19.3 nM and 7.9 nM | CC(C)(C)NC(=O)c1ccccc1C[C@@H](O)[C@H](Cc1ccccc1)NC(=O)[C@H](C[S+]([O-])c1ccccn1)NS(C)(=O)=O (stereo partly drawn) |
| < 300 | 138 | 16 | 24 | 0.34 nM | CC(C)(C)NC(=O)c1ccccc1C[C@@H](O)[C@H](Cc1ccccc1)NC(=O)[C@H](CS(=O)(=O)c1ccc(Cl)cc1)NS(C)(=O)=O |
| < 300 | 204 | 646 | 450 | 2 nM | CC(C)(C)NC(=O)c1ccccc1C[C@@H](O)[C@H](Cc1ccccc1)NC(=O)[C@H](CS(=O)(=O)c1ccc(C(F)(F)F)cc1)NS(C)(=O)=O |
|  |  | 59 |  | 0.28 nM | CC(=O)N[C@@H](CS(=O)(=O)c1ccc2ccccc2n1)C(=O)N[C@@H](Cc1ccccc1)[C@H](O)Cc1ccccc1C(=O)NC(C)(C)C |
|  | 2060 | 5780 | 3030 | 2.8 nM | CC(C)(C)NC(=O)c1ccccc1C[C@@H](O)[C@H](Cc1ccccc1)NC(=O)C(CS(=O)(=O)c1ccc2ccccc2n1)NS(C)(=O)=O (stereo partly drawn) |
|  | 6680 |  | 9260 | 17.5 nM | Cn1nnnc1SC[C@H](NS(C)(=O)=O)C(=O)N[C@@H](Cc1ccccc1)[C@H](O)Cc1ccccc1C(=O)NC(C)(C)C |
|  | 815 |  | 820 | 20 nM | CC(=O)N[C@@H](CS(=O)(=O)c1ccccc1)C(=O)N[C@@H](Cc1ccccc1)[C@H](O)Cc1ccccc1C(=O)NC(C)(C)C |
|  |  |  |  | 14.7 nM | CC(=O)N[C@@H](CSc1ccc2ccccc2n1)C(=O)N[C@@H](Cc1ccccc1)[C@H](O)Cc1ccccc1C(=O)NC(C)(C)C |
| < 100 | 11 |  | 31 | 0.32 nM | CC(=O)N[C@@H](CS(=O)(=O)c1ccc2ccccc2c1)C(=O)N[C@@H](Cc1ccccc1)[C@H](O)Cc1ccccc1C(=O)NC(C)(C)C |
|  | 2930 |  | 5910 | 170 nM | CC(C)(C)NC(=O)c1ccccc1C[C@@H](O)[C@H](Cc1ccccc1)NC(=O)[C@H](CSc1ccc(C(F)(F)F)cc1)NS(C)(=O)=O |
| < 300 | 59 | 32 | 440 | 0.77 nM | CC(C)(C)NC(=O)c1ccccc1C[C@@H](O)[C@H](Cc1ccccc1)NC(=O)[C@H](CS(=O)(=O)c1ccc(F)cc1)NS(C)(=O)=O |
| 490 |  | 5010 |  | 2.1 nM | Cn1nnnc1[S+]([O-])C[C@H](NS(C)(=O)=O)C(=O)N[C@@H](Cc1ccccc1)[C@H](O)Cc1ccccc1C(=O)NC(C)(C)C (stereo partly drawn) |
|  | 270 | 323 | 760 | 1.2 nM | CC(C)(C)NC(=O)c1ccccc1C[C@@H](O)[C@H](Cc1ccccc1)NC(=O)[C@H](CSc1cccc2ccccc12)NS(C)(=O)=O |
| < 200 | 53 |  | 116 | 2.3 nM | CC(C)(C)NC(=O)c1ccccc1C[C@@H](O)[C@H](Cc1ccccc1)NC(=O)[C@H](C[S+]([O-])c1ccc(C(F)(F)F)cc1)NS(C)(=O)=O (stereo partly drawn) |
|  | 1650 |  | 926 | 14.7 nM | CC(C)(C)NC(=O)c1ccccc1C[C@@H](O)[C@H](Cc1ccccc1)NC(=O)[C@H](CSCc1ccccc1)NS(C)(=O)=O |
